Laboratory results from article PMC3165084 (Leukemia, 2011).
Where “and” joins values, the source holds several entries; their conditions need not be identical. Equal entries are not always repeated. Marks after values point to notes of the source that are not given here.

How the values were obtained:
MDS = settings: above 400 mg bid, 21-day bid dosing; ref [6]; cited from earlier work
[1] = system: acute myeloid leukemia (AML); test: Phase 1 dose escalation: clinical response; format: in vivo, human
In short: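 Bone marrow aspiration and biopsy were done within two weeks before therapy and repeated on days 26–28 of each 28-day cycle. Blood counts were taken at least weekly. Response was scored by International Working Group criteria. Intra-patient escalation was allowed if no CR after cycle 1. Patients without PR or clinical improvement after 6 cycles were deemed treatment failures.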

advanced cancer = settings: 5-day, every 12 hour dosing; highest dose level 1300 mg twice daily for five days; ref [4]; cited from earlier work
farnesyl transferase = settings: correlative studies in patients; ref [6]–[8]; cited from earlier work
[2] = system: previously untreated AML or MDS; settings: 600 mg bid, 21 day schedule, older patients with previously untreated AML or MDS; ref [5]; cited from earlier work
solid tumor = settings: 900 mg bid dose level, week-on, week-off; ref [7]; cited from earlier work
[3] = system: myeloid and lymphoid leukemias; settings: ref [2], cited from earlier work
[4] = system: patients with acute myeloid leukemia (AML); test: Phase 1 dose escalation, week-on week-off oral tipifarnib: toxicity, DLT and MTD; format: in vivo, human
In short: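 Adult patients with AML (M3 excluded) received oral test compound twice daily on days 1–7 and 15–21 of 28-day cycles in 3+3 cohorts. AEs were graded by NCI CTCAE v3.0 from clinic review and patient diaries. DLT was any possibly drug-related […] nonhematologic toxicity (excluding palliated GI events and corrected electrolytes), or non-reversible grade 4 hematologic toxicity without blasts. MTD was ≤1 of 6 with DLT in cycle 1.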

[5] = Plasma pharmacokinetics of tipifarnib, LCMS/MS, non-compartmental analysis; format: in vivo, human
[6] = 1200 mg bid, Subsequent courses
[7] = AUC12h Day 5 / AUC12h Day 1, 1400 mg bid
[8] = Day 1, 1200 mg, plasma, individual subjects 4-10

Cn1cncc1[C@@](N)(c1ccc(Cl)cc1)c1ccc2c(c1)c(-c1cccc(Cl)c1)cc(=O)n2C [tipifarnib, Tipifarnib]
dose limiting toxicities (MDS): headache, fatigue, confusion, and vision changes
Responses ([1]; 800 mg bid): 1 CMML patient cleared leukemic blasts
marrow blasts, change ([1]; 800 mg bid, one patient, over 3 cycles): from 36% to 10%
Responses ([1]; 1000 mg bid): 1 CR went to transplant
Responses ([1]; 1200 mg bid): 2 CRs, 1 marrow response (from 50%-7% blasts)
duration of CR ([1]; 1200 mg bid, individual CR patients): one month
Responses ([1]; 1400 mg bid): minor responses
decrease of bone marrow blasts ([1]; 1400 mg bid, two patients): ≥ 50%
complete remissions (CR) seen ([1]; all dose levels, 44 patients, 1000 mg and 1200 mg bid): 3
complete responses in expansion group ([1]; expansion group, 7 patients at MTD 1200 mg bid): no complete responses
formal responses ([1]; lower dose levels (below 1000 mg bid)): No formal responses
protocol-defined maximum tolerated dose (MTD) (advanced cancer): not achieved
duration of farnesyl transferase inhibition after administration (farnesyl transferase): seven days
partial response, patients [2]: 10%
DLT (solid tumor): grade 3 fatigue
response at lowest dose level ([3]; 100 mg bid, 21-day continuous dosing): a CR at the lowest dose level
overall response rate ([3]; 34 patients, 21-day continuous dosing schedule): 29%
# DLTs ([4]; 400 mg bid): 1
DLT descriptions ([4]; 400 mg bid): hepatic
# DLTs ([4]; 1200 mg bid): 1
DLT descriptions ([4]; 1200 mg bid): renal
ALT, SGPT toxicity, Grade 2 ([4]; 1200 mg bid, Course 1): 2
Anorexia, Grade 2 ([4]; 1200 mg bid, Course 1): 2
Bilirubin toxicity, Grade 2 ([4]; 1200 mg bid, Course 1): 2
Creatinine toxicity, Grade 2 ([4]; 1200 mg bid, Course 1): 2
Creatinine toxicity, Grade 3 ([4]; 1200 mg bid, Course 1): 1
Dehydration, Grade 2 ([4]; 1200 mg bid, Course 1): 1
Fatigue, Grade 2 ([4]; 1200 mg bid, Course 1): 3
Hypoalbuminemia, Grade 2 ([4]; 1200 mg bid, Course 1): 2
Nausea, Grade 2 ([4]; 1200 mg bid, Course 1): 1
Nausea, Grade 3 ([4]; 1200 mg bid, Course 1): 1
Rash / desquamination, Grade 2 ([4]; 1200 mg bid, Course 1): 1
Vomiting, Grade 2 ([4]; 1200 mg bid, Course 1): 2
ALT, SGPT toxicity, Grade 3 [4, 6]: 1
AST, SGOT toxicity, Grade 2 [4, 6]: 1
Anorexia, Grade 2 [4, 6]: 1
Ataxia, Grade 3 [4, 6]: 1
Bilirubin toxicity, Grade 2 [4, 6]: 1
Constipation, Grade 2 [4, 6]: 1
Creatinine toxicity, Grade 2 [4, 6]: 3
Fatigue, Grade 3 [4, 6]: 2
Febrile neutropenia, Grade 3 [4, 6]: 1
Hyperglycemia, Grade 2 [4, 6]: 2
Hypoalbuminemia, Grade 2 [4, 6]: 2
Nausea, Grade 2 [4, 6]: 2
Restless leg syndrome, Grade 2 [4, 6]: 1
Syncope (fainting), Grade 3 [4, 6]: 1
Vomiting, Grade 2 [4, 6]: 2
Weight loss, Grade 2 [4, 6]: 1
# DLTs ([4]; 1400 mg bid): 2
DLT descriptions ([4]; 1400 mg bid): renal
# DLTs ([4]; 1600 mg bid): 2 ^*
DLT descriptions ([4]; 1600 mg bid): hepatic, renal ^*
maximum tolerated dose (MTD) ([4]; oral twice daily, days 1–7 and 15–21 of each 28-day cycle, first-cycle DLT): 1200 mg bid
Accumulation Index, median ([5]; AUC12h Day 5 / AUC12h Day 1, 1200 mg bid): 1.2 and 1.23
Accumulation Index ([5]; AUC12h Day 5 / AUC12h Day 1, 1200 mg bid, individual subjects 4-10): 1.23 and 0.91 and 2.40 and 1.55
Accumulation Index, high [5, 7]: 1.37
Accumulation Index, low [5, 7]: 0.97
Accumulation Index, median [5, 7]: 1.17
Accumulation Index ([5]; AUC12h Day 5 / AUC12h Day 1, 1400 mg bid, individual subjects 1-3): 1.37 and 0.97
Cmin, high ([5]; Day 1, 1200 mg, plasma): 402 ng/mL
Cmin, low ([5]; Day 1, 1200 mg, plasma): 82 ng/mL
Cmin, median ([5]; Day 1, 1200 mg, plasma): 166 ng/mL
AUC12h [5, 8]: 3905 ng·h/mL
Cmax [5, 8]: 804 ng/mL and 1180 ng/mL and 479 ng/mL and 2300 ng/mL
